Paper PMC8204304 (ACS Infectious Diseases, 2021)
Like-named read-outs stand apart in the source and are kept apart here.

Assays:
Dd2 [1] = conditions: read-out: Dd2 IC50; cited from earlier work
TM90C2b = assay: 72 h [3H]hypoxanthine incorporation assay, TM90C2b; type: cell-based; conditions: Plasmodium falciparum
Outline: (§1)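 Asexual Pf strains were tested in a modified [3H]-hypoxanthine incorporation assay. Drug-resistant laboratory strains were compared with the drug-sensitive NF54 strain. IC50s came from linear interpolation.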

7G8 = assay: 72 h [3H]hypoxanthine incorporation assay, 7G8; type: cell-based; conditions: Plasmodium falciparum
Outline: as §1

Cam3.I = assay: 72 h [3H]hypoxanthine incorporation assay, Cam3.I; type: cell-based; conditions: Plasmodium falciparum
Outline: as §1

NF54 = assay: 72 h [3H]hypoxanthine incorporation assay, NF54; type: cell-based; conditions: Plasmodium falciparum
Outline: as §1

K1 = assay: 72 h [3H]hypoxanthine incorporation assay, K1; type: cell-based; conditions: Plasmodium falciparum
Outline: as §1

Dd2 [2] = assay: 72 h [3H]hypoxanthine incorporation assay, Dd2; type: cell-based; conditions: Plasmodium falciparum
Pf parasites = assay: Minimum inoculum resistance; type: cell-based, Plasmodium falciparum
Outline: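 Pf cultures were selected at constant pressure of 3 × IC50 in two groups. The lower-inoculum group used 24 wells. The higher group started at 2 × 10^7 parasites in triplicate, covering 2 × 10^7 to 6 × 10^7. Wells were monitored for day of recrudescence. MIR = total inoculum divided by the number of recrudescent wells. A DHODH inhibitor served as positive control. Resistant clones were whole-genome sequenced.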

IC50 (TM90C2b) [nM]	IC50 (7G8) [nM]	IC50 (Cam3.I) [nM]	IC50 (NF54) [nM]	IC50 (K1) [nM]	IC50 (Dd2 [2]) [nM]	SMILES	IC50 (Dd2 [1]) [nM]	minimum inoculum resistance (MIR) (Pf parasites; selection pressure 3 × IC50, parasites)	day of recrudescence (Pf parasites; starting inoculum 2 × 10^5 parasites, 24 replicates)	day of recrudescence (Pf parasites; starting inoculum 2 × 10^7 parasites, triplicate) [days]
–	–	–	–	–	–	O=C(NC1Cc2ccccc2C1)c1nccnc1NC(=O)N1CCCCC1 [N-(2,3-dihydro-1H-inden-2-yl)-3-(piperidine-1-carboxamido)pyrazine-2-carboxamide]	63	–	–	–
5	2	11	4	2	6	C[C@H]1[C@H](OC(=O)CCC(=O)O)O[C@@H]2O[C@@]3(C)CC[C@H]4[C@H](C)CC[C@@H]1[C@@]24OO3 [artesunate]	–	–	–	–
–	–	–	–	–	–	Cc1cc(Nc2ccc(S(F)(F)(F)(F)F)cc2)n2nc(C(C)(F)F)nc2n1 [DSM265]	–	2 × 10^7	never recrudesced	25
135	79	180	8	202	157	CCN(CC)CCCC(C)Nc1ccnc2cc(Cl)ccc12 (stereo not shown) [chloroquine]	–	–	–	–
